Assay results: ChEMBL document CHEMBL1150304, “Synthesis of new heteroaryl and heteroannulated indoles from dehydrophenylalanines: Antitumor evaluation” (2008)

Experiments:
Assay type in all cases: functional
SF-268 = assay: Antitumor activity against human SF268 cells after 48 hrs; conditions: SF-268, 48 h
In short: (§1)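 NCI-derived lines grown as monolayers in RPMI-1640 with 5% heat-inactivated FBS and 2 mM glutamine, 37 °C, 5% CO2. Plated at 1.5 × 10⁵ cells/mL (MCF-7, SF-268) or 0.75 × 10⁴ cells/mL (NCI-H460) and incubated 24 h. Continuous 48 h exposure to five serial concentrations (DMSO ≤0.5%). Sulforhodamine B stain, A492. GI50 is 50% net-growth inhibition from dose-response curves. Experiments run independently in duplicate.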

MCF7 = assay: Antitumor activity against human MCF7 cells after 48 hrs; conditions: MCF7, 48 h; in short: as §1
NCI-H460 = assay: Antitumor activity against human NCI-H460 cells after 48 hrs; conditions: NCI-H460, 48 h; in short: as §1

Compound | GI50 (SF-268) [µM] | GI50 (MCF7) [µM] | GI50 (NCI-H460) [µM]
COC(=O)c1[nH]c2ccccc2c1-c1cccc2c1sc1ccccc12 | 17 | 11 | 12.7
COC(=O)c1[nH]c2ccc3c4ccccc4sc3c2c1-c1ccccc1 | 50 | 72.7 | 40.3
COC(=O)c1[nH]c2ccccc2c1-c1cccc2c1oc1ccccc12 | 35 | 26.5 | 18
COc1cccc2c1C(=O)c1c(O)c3c(c(O)c1C2=O)C[C@@](O)(C(=O)CO)C[C@@H]3O[C@H]1C[C@H](N)[C@H](O)[C@H](C)O1 [DOXORUBICIN] | 0.094 | 0.0428 | 0.094
